Holding throughout (type): functional, cell-based
For assay [1], the system named is BGC-823. The experiment in a line: Cytotoxicity against human BGC823 cells up to 100 uM after 48 hrs by MTT assay. The gist of the method:
(§1)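 Cell lines obtained from a provincial disease-control centre. Compounds (HPLC-DAD purity over 95%) dissolved in DMSO and tested against the cells. Viability read by MTT colorimetric assay and expressed as IC50. Doxorubicin HCl served as positive control and compound-free medium as negative control. Each test was run three times.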

Assay [2] can be described thus: Cytotoxicity against human GHOST-R5X4 cells after 48 hrs by MTT assay. Conditions: GHOST-R5X4, 48 h. The gist of the method: as §1
(In general: Formazan colour is commonly taken as a measure of viable cells.)

Assay [3] concerns HepG2. Briefly: Cytotoxicity against human HepG2 cells up to 100 uM after 48 hrs by MTT assay. The gist of the method:
as §1

Assay [4] concerns KB. Briefly: Cytotoxicity against human KB cells up to 100 uM after 48 hrs by MTT assay. The gist of the method:
as §1

In assay [5] the test system is A-375. The experiment in a line: Cytotoxicity against human A375 cells up to 100 uM after 48 hrs by MTT assay. The procedure, abridged:
as §1

Assay [6] has as its system BGC-823. Briefly: Cytotoxicity against human BGC823 cells after 48 hrs by MTT assay. The conditions noted are these: BGC-823, 48 h. The gist of the method:
as §1

The test system of assay [7] is HepG2. Briefly: Cytotoxicity against human HepG2 cells after 48 hrs by MTT assay. The conditions noted are these: HepG2, 48 h. The gist of the method:
as §1

Assay [8] concerns KB. Briefly: Cytotoxicity against human KB cells after 48 hrs by MTT assay. The gist of the method: as §1
The test system of assay [9] is A-375. The experiment in a line: Cytotoxicity against human A375 cells after 48 hrs by MTT assay. Conditions: A-375, 48 h. The procedure, abridged:
as §1

Assay [10] relates to GHOST-R5X4. Briefly: Cytotoxicity against human GHOST-R5X4 cells up to 100 uM after 48 hrs by MTT assay. The gist of the method:
as §1

The source of these data is ChEMBL document CHEMBL2203202, “Angucyclines from an insect-derived actinobacterium Amycolatopsis sp. HCa1 and their cytotoxic activity” (Bioorg Med Chem Lett, 2012).

Structures can show the parent of a compound that is named as a salt. The source made the active and inactive calls. The calls are words filed in the database; no cut-off is given here.

`COc1cccc2c1C(=O)c1ccc3cc(C)cc(O)c3c1C2=O`: the result in assay [1], in assay [3], in assay [4] and in [5] was inactive. In addition, in assay [2], the IC50 (as a rule, the point on the concentration scale where inhibition reaches its midpoint) was found to be 89 µM.
With `C[C@@]1(O)Cc2ccc3c(c2C(=O)[C@@H]1O)C(=O)c1cccc(O)c1C3=O`, the result in assay [1], in [3], in assay [4] and in assay [5] was inactive. Further, in assay [2], the midpoint of inhibition, the IC50, lay at 37.6 µM.
On to `COC(=O)C(O)C(C)(O)Cc1ccc2c(c1O)C(=O)c1cccc(O)c1C2=O` (centres undefined), for which the result in assay [4] and in assay [5] was inactive.
On to `Cc1cc(O[C@@H]2O[C@@H](C)[C@H](O)[C@@H](O)[C@H]2O)c2c3c(c(O)cc2c1)C(=O)c1c(O)cccc1C3=O`, for which the outcome in assay [4] and in [5] was inactive.
As to `COc1cccc2c1C(=O)c1c(O)c3c(c(O)c1C2=O)C[C@@](O)(C(=O)CO)C[C@@H]3O[C@H]1C[C@H](N)[C@H](O)[C@H](C)O1` [DOXORUBICIN HYDROCHLORIDE], the IC50 in assay [6] is 0.01 µM; in assay [7], 1.11 µM; in assay [8], 0.01 µM; in assay [2] it was 5.73 µM; in assay [9] it was 0.73 µM.
Take `C[C@H]1O[C@H](O[C@]23C(=O)[C@@H](O)[C@](C)(O)C[C@@]2(O)C=CC2=C3C(=O)c3cccc(O)c3C2=O)CC[C@H]1O` [SAKYOMICIN A]: the values for the IC50 in assay [6] and in assay [7] were 15.1 µM and 34.9 µM, respectively. In addition, the result in [4], in [10] and in assay [5] was inactive.
With `C[C@H]1O[C@H](O[C@]23C(=O)C[C@](C)(O)C[C@@]2(O)C=CC2=C3C(=O)c3cccc(O)c3C2=O)CC[C@H]1O` [SAKYOMICIN C], the IC50 in assay [6] came to 11 µM; in [7] it was 17.4 µM; in assay [2], 14 µM; in assay [9], 17.5 µM. For the same molecule, the outcome in assay [4] was inactive.
In the case of `C[C@]1(O)CC(=O)c2c(ccc3c2C(=O)c2cccc(O)c2C3=O)C1` [TETRANGOMYCIN], the IC50 in assay [6] is 36.1 µM; in assay [8], 23.7 µM; in assay [2] it was 17.7 µM. Further, the result in assay [3] and in [5] was inactive.
